Measurements of several laboratories.
Protocols differ between the studies behind these lines.
Matrix: plasma

CNC(=O)n1ccc2cc(Oc3ccnc(NC(=O)c4ccc(C5CCN(CCO)CC5)cc4)c3)c(OCCOC)cc21
half-life (human; oral, 35 mg, single dose, fed, healthy volunteers): 28.3 h

Cc1ccc(C(=O)Nc2ccc(CN3CCN(C)CC3)c(C(F)(F)F)c2)cc1C#Cc1cnc2[nH]ncc2c1
half-life (human; oral, 40 mg, single dose, healthy volunteers): 26.1 h

CC(C)n1c(Nc2cccnc2)nc2cnc(Nc3ccc(N4CCN(C)CC4)cc3)nc21
half-life (male human; oral, 150 mg, single dose): 36 h

Cc1ccc(NC(=O)c2ccc(CN3CCN(C)CC3)cc2)cc1Nc1nccc(-c2cncc(-c3oncc3C)c2)n1
half-life (human; oral, 200 mg/day, multiple doses, steady state, healthy volunteers): 23.3 h

NS(=O)(=O)OC[C@@H]1C[C@@H](n2ccc3c(N[C@H]4CCc5ccccc54)ncnc32)C[C@@H]1O
half-life (human; intravenous, 20 mg/m², patients): 5.1 h

NC(=S)NN=Cc1ncccc1N
half-life (human; oral, 150 mg): 1.5 h

Cn1cc(Nc2nc(N)nc(-c3cccc(-n4ccc5cc(C6CC6)cc(F)c5c4=O)c3CO)n2)cn1
half-life (human; oral, 300 mg, single dose, fasted, suspension): 9 h

CC[C@H](C)CCCCC(=O)N[C@@H](CCN)C(=O)N[C@H](C(=O)N[C@@H](CCN)C(=O)N[C@H]1CCNC(=O)[C@H]([C@@H](C)O)NC(=O)[C@H](CCN)NC(=O)[C@H](CCN)NC(=O)[C@H](CC(C)C)NC(=O)[C@@H](Cc2ccccc2)NC(=O)[C@H](CCN)NC1=O)[C@@H](C)O
half-life (human; intravenous, 0.75 mg/kg, single dose, infusion): 5.44 h

COc1ccc([C@@H](O)c2cc(-c3ncnc4cc(N5CCOCC5)ccc34)c(F)cc2Cl)nn1
half-life (human; oral, 200 mg, single dose, patients): 3.94 h
